Test results from ChEMBL document CHEMBL1133641, “A new class of potential chloroquine-resistance reversal agents for Plasmodia: syntheses and biological evaluation of 1-(3'-diethylaminopropyl)-3-(substituted phenylmethylene)pyrrolidines” (2000).
Each block holds one compound with its values, some of them ahead of it. Activity calls are given as the source filed them. The calls are words filed in the database; no cut-off is given here.

How the values were obtained:
Plasmodium berghei [1] = assay: (§1) In vivo pretreatment parasitemia in chloroquine-resistant Plasmodium berghei infected Mastomys coucha; range 4-5%; type: functional
Plasmodium yoelii [2] = assay: (§2) In vivo antimalarial activity as pretreatment parasitemia in chloroquine-resistant Plasmodium yoelii nigerienses infected Swiss Albino mice (Mus musculus); range 1-2%; type: functional
Plasmodium yoelii [3] = assay: In vivo antimalarial activity as parasitemia at day 6 in chloroquine-resistant Plasmodium yoelii nigerienses infected Swiss Albino mice (Mus musculus); range 70-80%; type: functional
Plasmodium berghei [4] = assay: Evaluated for the Heme oxygenase (Values are mean +/- SD of 4 separate observations. Specific activity in nmol/h/mg protein) in chloroquine-resistant Plasmodium berghei; type: functional
In short: (§3)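 Mastomys carrying CQ-resistant P. berghei were dosed orally at 15 mg/kg for 10 days. Untreated CQ-resistant and CQ-sensitive parasites served as reference samples. Parasites were isolated by density-gradient centrifugation and saponin lysis. Heme oxygenase was followed as bilirubin formation in the post-mitochondrial fraction and expressed as nmol/h/mg protein.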

Plasmodium yoelii [5] = assay: Heme content in chloroquine-sensitive Plasmodium yoelii; type: functional
Plasmodium berghei [6] = assay: In vivo resistance reversal at day 10 in chloroquine-resistant Plasmodium berghei infected Mastomys coucha at 10 mg/kg; range 20-22%; type: functional
Plasmodium yoelii [7] = assay: Heme content after 10 days in chloroquine-resistant Plasmodium yoelii at 15 mg/kg; type: functional
Plasmodium berghei [8] = assay: Heme content in chloroquine-resistant Plasmodium berghei; type: functional
Plasmodium berghei [9] = assay: In vivo antimalarial activity as parasitemia at day 10 in chloroquine-resistant Plasmodium berghei infected Mastomys coucha at 15 mg/kg; range 20-22%; type: functional
Plasmodium berghei [10] = assay: In vivo antimalarial activity as parasitemia at day 17 in-chloroquine-resistant Plasmodium berghei infected Mastomys coucha treated to day 10; No inhibition; type: functional, organism-based
Mus musculus [11] = organism: Mus musculus; assay: In Vitro inhibition of Heme Oxygenase in Plasmodium yoelii (host) at concentration 100 uM; type: functional
In short: (§4)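 In vitro heme oxygenase, cell-free: post-mitochondrial fractions of P. yoelii parasites and of infected host liver. Test compounds at 10-100 µM were preincubated 10 min in the assay system before the enzyme reaction started. Activity was followed as bilirubin formation and expressed as % inhibition.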

Mus musculus [12] = organism: Mus musculus; assay: In Vitro inhibition of Heme Oxygenase in Plasmodium yoelii (host) at concentration 50 uM; type: functional; in short: as §4
Plasmodium berghei [13] = assay: In vivo antimalarial activity as parasitaemia at day 17 in chloroquine-resistant Plasmodium berghei infected Mastomys coucha treated to day 10; range 25-30%; type: functional
Plasmodium berghei [14] = assay: In vivo antimalarial activity as parasitemia at day 10 in chloroquine-resistant Plasmodium berghei infected Mastomys coucha; range 20-22%; type: functional
Plasmodium berghei [15] = assay: In vivo antimalarial activity as parasitemia at day 17 in chloroquine-resistant Plasmodium berghei infected Mastomys coucha treated to day 10; range 25-30%; type: functional
Plasmodium yoelii [16] = assay: as §2; type: functional; remark: listed apart in the source
Plasmodium berghei [17] = assay: In vivo resistance reversal at day 10 in chloroquine-resistant Plasmodium berghei infected Mastomys coucha at 10 mg/kg; range 20-22; type: functional
Plasmodium yoelii [18] = assay: (§5) In vivo antimalarial activity as parasitemia at day 17 in chloroquine-resistant Plasmodium yoelii nigerienses infected Swiss Albino mice (Mus musculus) treated at day 10; No survivors; type: functional, organism-based
[19] = tested on: Plasmodium yoelii nigeriensis; assay: In Vitro inhibition of Heme Oxygenase in Cell-free parasite Plasmodium yoelii at concentration 10 uM;NI denotes nil inhibition; type: functional
In short: (§6)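 Heme oxygenase activity was measured as bilirubin formation in a post-mitochondrial fraction. The parasite enzyme came from cell-free P. yoelii, isolated from infected blood by density gradient centrifugation and saponin lysis. The host enzyme came from infected liver. Compounds were tested at 10–100 µM and preincubated for 10 min before the reaction was started.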

[20] = tested on: Plasmodium yoelii nigeriensis; assay: Inhibition of heme oxygenase in Plasmodium yoelii nigeriensis isolated from infected mice (Mus musculus) (oral); type: functional
In short: (§7)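 Swiss albino mice carried P. yoelii nigeriensis tolerant to CQ up to 120 mg/kg. They received compound orally at 15 mg/kg body wt for 5 days. Parasites were then isolated from blood by density gradient centrifugation and saponin lysis, and enzyme inhibition was measured as percent inhibition.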

Plasmodium yoelii [21] = assay: In vivo resistance reversal agent in chloroquine-resistant Plasmodium yoelii nigerienses infected Swiss Albino mice (Mus musculus). Parasitemia observed on day 6-10 of treatment in Group III NI denotes nil inhibition; type: functional, organism-based
Plasmodium berghei [22] = assay: In vivo antimalarial activity as parasitaemia at day 17 in chloroquine-resistant Plasmodium berghei infected Mastomys coucha treated to day 10; range >25-30%; type: functional
Plasmodium yoelii [23] = assay: In vivo antimalarial activity as pretreatment parasitaemia in chloroquine-resistant Plasmodium yoelii nigeriensis infected Swiss Albino mice (Mus musculus); range 1-2%; type: functional
Plasmodium berghei [24] = assay: In vivo resistance reversal at day 10 against chloroquine-resistant Plasmodium berghei infected Mastomys coucha at 10 mg/kg; range 20-22; type: functional
Plasmodium yoelii [25] = assay: In vivo parasitaemia at day 17 in chloroquine-resistant Plasmodium yoelii nigeriensis infected Swiss Albino mice (Mus musculus); Not active; type: functional, organism-based
Plasmodium berghei [26] = assay: as §1; type: functional; remark: listed apart in the source
Plasmodium berghei [27] = assay: as §1; type: functional; remark: listed apart in the source
[28] = tested on: Plasmodium yoelii nigeriensis; assay: In Vitro inhibition of Heme Oxygenase in Cell-free parasite Plasmodium yoelii at concentration 100 uM; type: functional; in short: as §6
Plasmodium berghei [29] = assay: In vivo resistance reversal after 1 month in chloroquine-resistant Plasmodium berghei infected Mastomys coucha at 15 mg/kg on day 10; No inhibition
Plasmodium berghei [30] = assay: Hemozoin formation in chloroquine-sensitive Plasmodium berghei
Plasmodium yoelii [31] = assay: as §5; type: functional, organism-based; remark: listed apart in the source
Plasmodium berghei [32] = assay: Hemozoin formation in chloroquine-resistant Plasmodium berghei
Plasmodium berghei [33] = assay: as §1; type: functional; remark: listed apart in the source
Plasmodium berghei [34] = assay: Hemozoin formation in chloroquine-resistant Plasmodium berghei at 15 mg/kg for 10 days
Plasmodium yoelii [35] = assay: In vivo resistance reversal in chloroquine-resistant Plasmodium yoelii nigeriensis infected Swiss Albino mice (Mus musculus); range is 1-2%; type: functional
Plasmodium yoelii [36] = assay: Evaluated for the Heme oxygenase in chloroquine-resistant Plasmodium yoelii; type: functional
Plasmodium yoelii [37] = assay: In vivo antimalarial activity as parasitemia at days 6-10 in chloroquine-resistant Plasmodium yoelii nigerienses infected Swiss Albino mice (Mus musculus); range 70-80%; type: functional
Plasmodium yoelii [38] = assay: Evaluated for the Heme oxygenase in chloroquine-resistant Plasmodium yoelii which is treated with 15 mg/kg body weight of compound for 10 days;NA denotes no activity; type: functional, organism-based; parameters: dose 15 mg/kg
Plasmodium berghei [39] = assay: Evaluated for the Heme oxygenase (Values are mean +/- SD of 4 separate observations. Specific activity in nmol/h/mg protein) in chloroquine-resistant Plasmodium berghei which is treated with 15 mg/kg body weight of compound for 10 days; NA denotes no activity; type: functional, organism-based; parameters: dose 15 mg/kg; in short: as §3
Plasmodium berghei [40] = assay: Evaluated for the Heme oxygenase (Values are mean +/- SD of 4 separate observations. Specific activity in nmol/h/mg protein) in chloroquine-sensitive Plasmodium berghei; type: functional; in short: as §3
Plasmodium yoelii [41] = assay: In vivo antimalarial activity as MST of 1 week in chloroquine-resistant Plasmodium yoelii nigerienses infected Swiss Albino mice (Mus musculus) at 10 mg/kg chloroquine; type: functional
[42] = tested on: Plasmodium yoelii nigeriensis; assay: In Vitro inhibition of Heme Oxygenase in Cell-free parasite Plasmodium yoelii at concentration 10 uM; type: functional; in short: as §6
[43] = tested on: Plasmodium yoelii nigeriensis; assay: In Vitro inhibition of Heme Oxygenase in Cell-free parasite Plasmodium yoelii at concentration 50 uM; type: functional; in short: as §6
Plasmodium berghei [44] = assay: Heme content in chloroquine-sensitive Plasmodium berghei; type: functional
Plasmodium yoelii [45] = assay: In vivo antimalarial activity as survivors after 1 month in chloroquine-resistant Plasmodium yoelii nigeriensis infected Swiss Albino mice (Mus musculus) at 15 mg/kg combined with 10 mg/kg chloroquine; type: functional
Plasmodium yoelii [46] = assay: Evaluated for the Heme oxygenase in chloroquine-sensitive Plasmodium yoelii; type: functional
[47] = tested on: Plasmodium yoelii nigeriensis; assay: Hemozoin formation in chloroquine-resistant Plasmodium yoelii
Plasmodium berghei [48] = assay: In vivo antimalarial activity as parasitemia at day 10 in chloroquine-resistant Plasmodium berghei infected Mastomys coucha at 10 mg/kg; range 15-17%; type: functional
Plasmodium yoelii [49] = assay: In vivo resistance reversal (control MST = 1 week) in chloroquine-resistant Plasmodium yoelii nigerienses infected Swiss Albino mice (Mus musculus); type: functional
[50] = tested on: Plasmodium yoelii nigeriensis; assay: Hemozoin formation in chloroquine-sensitive Plasmodium yoelii
Plasmodium berghei [51] = assay: Heme content in chloroquine-resistant Plasmodium berghei at 15 mg/kg for 10 days; type: functional
[52] = biological target: T1, Glutathione S-transferase (Plasmodium yoelii yoelii) (UniProt Q7REH6); assay: Inhibition of Glutathione S-transferase in Plasmodium yoelii nigeriensis isolated from infected mice (Mus musculus) (oral); type: functional; settings: concentration not given here
T1 sequence (whole entry): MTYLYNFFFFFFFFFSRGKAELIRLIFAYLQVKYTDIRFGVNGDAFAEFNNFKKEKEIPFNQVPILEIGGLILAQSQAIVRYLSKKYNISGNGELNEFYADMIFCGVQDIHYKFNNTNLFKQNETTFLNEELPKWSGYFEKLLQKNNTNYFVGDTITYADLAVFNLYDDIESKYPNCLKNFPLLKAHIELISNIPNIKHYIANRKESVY
In short: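 Mice infected with P. yoelii nigeriensis were dosed orally at 15 mg/kg body wt for 5 days. Parasites were then isolated from blood by density-gradient centrifugation and saponin lysis. Glutathione-S-transferase (and heme oxygenase) activity is given as % inhibition.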

Plasmodium yoelii [53] = assay: In vivo antimalarial activity as MST of 1 week in chloroquine-resistant Plasmodium yoelii nigeriensis infected Swiss Albino mice (Mus musculus) at 15 mg/kg; type: functional
Plasmodium yoelii [54] = assay: In vivo resistance reversal agent in chloroquine-resistant Plasmodium yoelii nigerienses infected Swiss Albino mice (Mus musculus). Parasitemia observed on day 6-10 of treatment in Group IV;range is 80-70%; type: functional
[55] = tested on: Plasmodium yoelii nigeriensis; assay: Hemozoin formation in chloroquine-resistant Plasmodium yoelii at 15 mg/kg for 10 days
Plasmodium yoelii [56] = assay: Heme content in chloroquine-resistant Plasmodium yoelii; type: functional
[57] = tested on: Plasmodium yoelii nigeriensis; assay: In Vitro evaluation on percentage inhibition in Heme Oxygenase at concentration 100 (uM) of Cell-free parasite Plasmodium yoelii; type: functional; in short: as §6
[58] = tested on: Plasmodium yoelii nigeriensis; assay: Inhibition of heme oxygenase in Plasmodium yoelii nigeriensis isolated from infected mice (Mus musculus) (oral); NI denotes no inhibition; type: functional, organism-based; in short: as §7
[59] = biological target: T1, Glutathione S-transferase (Plasmodium yoelii yoelii); assay: Inhibition of Glutathione S-transferase in Plasmodium yoelii nigeriensis isolated from infected mice (Mus musculus) (oral); NI denotes nil inhibition; in short: as §7
Mus musculus [60] = organism: Mus musculus; assay: In Vitro inhibition of Heme Oxygenase in Plasmodium yoelii (host) at concentration 10 uM; type: functional; in short: as §6

SMILES: CCN(CC)CCCN1CC/C(=C\c2ccc(OC)cc2)C1
- Parasites (Plasmodium berghei [1]): 5%
- Parasites (Plasmodium yoelii [2]): 2%
- Parasites (Plasmodium yoelii [3]): 80%
- Mean (Plasmodium berghei [4]): 80.2 nM/h/mg
- Mean (Plasmodium yoelii [5]): 218 pmol/mg
- Mean survival time (Plasmodium berghei [6]): 22 days
- Mean (Plasmodium yoelii [7]): 172 pmol/mg
- Mean (Plasmodium berghei [8]): 60.3 pmol/mg
- Parasites (Plasmodium berghei [9]): 22%
- NI (Plasmodium berghei [10]): No inhibition
- inhibition (Mus musculus [11]): 31%
- inhibition (Mus musculus [12]): 21%
- Parasites (Plasmodium berghei [13]): >30%
- Parasites (Plasmodium berghei [14]): 22%
- Parasites (Plasmodium berghei [15]): >30%
- Parasites (Plasmodium yoelii [16]): 2%
- Mean survival time (Plasmodium berghei [17]): 22 days
- NS (Plasmodium yoelii [18]): No survivors
- NI [19]: No inhibition
- Inhibition [20]: 100%
- NI (Plasmodium yoelii [21]): No inhibition
- Parasites (Plasmodium berghei [22]): >30%
- Parasites (Plasmodium yoelii [23]): 2%
- Mean survival time (Plasmodium berghei [24]): 22 days
- NI (Plasmodium yoelii [25]): No inhibition
- Parasites (Plasmodium berghei [26]): 5%
- Parasites (Plasmodium berghei [27]): 5%
- inhibition [28]: 87%
- NI (Plasmodium berghei [29]): No inhibition
- Mean (Plasmodium berghei [30]): 101 pmol/mg
- NS (Plasmodium yoelii [31]): No survivors
- Mean (Plasmodium berghei [32]): 51.4 pmol/mg
- Parasites (Plasmodium berghei [33]): 5%
- Mean (Plasmodium berghei [34]): 71.1 pmol/mg
- Parasites (Plasmodium yoelii [35]): 2%
- Mean (Plasmodium yoelii [36]): 102 nM/h/mg
- Parasites (Plasmodium yoelii [37]): 80%
- NA (Plasmodium yoelii [38]): inactive
- NA (Plasmodium berghei [39]): inactive
- Mean (Plasmodium berghei [40]): 7.32 nM/h/mg
- Mean survival time (Plasmodium yoelii [41]): 1
- inhibition [42]: 48%
- inhibition [43]: 64%
- Mean (Plasmodium berghei [44]): 344 pmol/mg
- Mean survival time (Plasmodium yoelii [45]): > 1 month
- Mean (Plasmodium yoelii [46]): 10.2 nM/h/mg
- Mean [47]: 43.3 pmol/mg
- Parasites (Plasmodium berghei [48]): 17%
- Mean survival time (Plasmodium yoelii [49]): 1
- Mean [50]: 109 pmol/mg
- Mean (Plasmodium berghei [51]): 321 pmol/mg
- inhibition [52]: 99%
- Mean survival time (Plasmodium yoelii [53]): 1
- Parasites (Plasmodium yoelii [54]): 80%
- Mean [55]: 45.1 pmol/mg
- Mean (Plasmodium yoelii [56]): 109 pmol/mg

SMILES: CN(C)CCCN1c2ccccc2Sc2ccc(Cl)cc21
- inhibition [57]: 100%
- inhibition [43]: 85%

- NI [59]: No inhibition
SMILES: CCN(CC)CCCN1CC/C(=C\c2ccc(OCc3ccccc3)cc2)C1
- inhibition (Mus musculus [11]): 69%
- inhibition (Mus musculus [12]): 63%
- NI [58]: inactive
- inhibition [28]: 64%
- inhibition [42]: 28%
- inhibition [43]: 37%
- inhibition (Mus musculus [60]): 24%
